PubChem BioAssay AID602155 (Broad Institute, 2011)
Activity calls are given as the source filed them.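 The calls were made as follows: active = radiolabeled lipid uptake into receptor liposomes lowered versus untreated receptor liposomes, like the reference inhibitor; inactive = the rest.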

Target: Scavenger receptor class B member 1 (Mus musculus) (UniProt Q61009)
Experiment: HDL cholesteryl ester transfer into SR-BI proteoliposomes – biochemical, reconstituted liposomes, [3H]CE-HDL, scintillation, dry powder, orthogonal assay for SR-BI HDL uptake inhibitor project (AID 602155)
Conditions: [3H]CE-HDL selective uptake, at 1 µM, hits give low values
Summary of the method: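 Material: murine SR-BI proteoliposomes; reagent: [3H]CE-labeled HDL; timing: 60 min compound pre-incubation, then 4 h HDL uptake at 37 °C; read-out: selective [3H]CE uptake into liposomes as percent of control; control set: compound-free SR-BI liposomes in 0.5% DMSO (high), receptor-free liposomes (low)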

Sequence of Scavenger receptor class B member 1 (Mus musculus) (Q61009 whole entry, looked up): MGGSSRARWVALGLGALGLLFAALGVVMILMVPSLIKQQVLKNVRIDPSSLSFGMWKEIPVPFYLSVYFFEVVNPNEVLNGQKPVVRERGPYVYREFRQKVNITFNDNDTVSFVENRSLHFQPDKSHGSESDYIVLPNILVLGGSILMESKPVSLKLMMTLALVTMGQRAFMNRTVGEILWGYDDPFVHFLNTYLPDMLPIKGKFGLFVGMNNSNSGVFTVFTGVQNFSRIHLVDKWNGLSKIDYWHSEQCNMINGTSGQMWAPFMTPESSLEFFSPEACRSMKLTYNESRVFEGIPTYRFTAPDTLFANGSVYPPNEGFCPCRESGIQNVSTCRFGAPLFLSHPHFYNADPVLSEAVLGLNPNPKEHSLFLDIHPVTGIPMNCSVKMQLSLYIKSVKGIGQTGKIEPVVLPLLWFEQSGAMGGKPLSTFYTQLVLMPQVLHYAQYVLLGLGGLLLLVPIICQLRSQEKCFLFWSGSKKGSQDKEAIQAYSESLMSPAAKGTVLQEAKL

Compound	lipid uptake
CCC(=O)N1CCc2cc(-c3csc(NC(=O)c4ccco4)n3)ccc21	63.1%
COc1ccc(-c2nnn(CC(=O)N(C3CCCCC3)C(C)C(=O)NC3CCCC3)n2)cc1OC (centres undefined)	46.9%
O=C(Nc1ccccc1)c1ccccc1NS(=O)(=O)c1ccc(Cl)cc1	128% (inactive)
CCOC(=O)N1CCC(NC(=O)c2ccc3c(c2)N(Cc2ccc(F)cc2)CCS3)CC1	52.9%
